# Assay results as given in ChEMBL document CHEMBL1124265, “Effects of D-amino acid substitution on antagonist activities of angiotensin II analogues” (J Med Chem, 1988).
# Residues, ends and D or L forms follow the SMILES beside them.
# Molecular target: Angiotensin II receptor (Homo sapiens) (UniProt P30556+P50052)
# Assay: In vitro angiotensin II-like activity, expressed as percent relative to angiotensin II, measured in the rabbit aorta strip assay
# Format: functional, tissue-based
# Settings: Oryctolagus cuniculus
row,Structure (SMILES),Biological activity [%]
1,CC[C@H](C)[C@H](NC(=O)[C@H](Cc1ccc(O)cc1)NC(=O)[C@@H](NC(=O)[C@@H](CCCNC(=N)N)NC(=O)CNC)C(C)C)C(=O)NC(Cc1c[nH]cn1)C(=O)N1CCC[C@@H]1C(=O)N[C@@H](C(=O)O)C(C)C (stereo in doubt),-0
2,CC[C@H](C)[C@H](NC(=O)[C@@H]1CCCN1C(=O)[C@@H](Cc1c[nH]cn1)NC(=O)[C@@H](NC(=O)[C@@H](Cc1ccc(O)cc1)NC(=O)[C@@H](NC(=O)[C@H](CCCN=C(N)N)NC(=O)CNC)C(C)C)[C@@H](C)CC)C(=O)O,-0

# More lines, now with the values ahead:
row,Biological activity [%],Structure (SMILES)
1,-0,CC[C@H](C)[C@H](NC(=O)[C@H](Cc1ccc(O)cc1)NC(=O)[C@@H](NC(=O)[C@@H](CCCNC(=N)N)NC(=O)CNC)C(C)C)C(=O)N[C@@H](Cc1c[nH]cn1)C(=O)N1CCC[C@@H]1C(=O)N[C@H](Cc1ccc(Cl)cc1)C(=O)O
2,-0,CC[C@H](C)[C@H](NC(=O)C(C)NC(=O)[C@H](Cc1c[nH]cn1)NC(=O)[C@H](NC(=O)[C@@H](Cc1ccc(O)cc1)NC(=O)[C@@H](NC(=O)[C@H](CCCNC(=N)N)NC(=O)[C@@H](N)CC(=O)O)C(C)C)C(C)C)C(=O)O (stereo in doubt)
3,-0,CC[C@H](C)[C@H](NC(=O)[C@H](Cc1ccc(O)cc1)NC(=O)[C@@H](NC(=O)[C@@H](CCCNC(=N)N)NC(=O)CNC)C(C)C)C(=O)N[C@@H](Cc1c[nH]cn1)C(=O)N1CCC[C@@H]1C(=O)N[C@H](Cc1ccccc1)C(N)=O
4,-0,CC[C@H](C)[C@H](NC(=O)[C@@H]1CCCN1C(=O)[C@H](Cc1c[nH]cn1)NC(=O)[C@@H](NC(=O)[C@H](Cc1ccc(O)cc1)NC(=O)[C@H](NC(=O)[C@H](CCCN=C(N)N)NC(=O)CNC)C(C)C)[C@@H](C)CC)C(=O)O
5,-0,CC[C@H](C)[C@H](NC(=O)[C@@H](Cc1ccc(O)cc1)NC(=O)[C@@H](NC(=O)[C@H](CCCNC(=N)N)NC(=O)CNC)C(C)C)C(=O)N[C@@H](Cc1c[nH]cn1)C(=O)N1CCC[C@H]1C(=O)N[C@@H](C(=O)O)C(C)C
6,-0,CC[C@H](C)[C@H](NC(=O)[C@H](Cc1ccc(O)cc1)NC(=O)[C@@H](NC(=O)[C@@H](CCCNC(=N)N)NC(=O)CNC)C(C)C)C(=O)N[C@@H](Cc1c[nH]cn1)C(=O)N1CCC[C@@H]1C(=O)NC(Cc1c[nH]c2ccccc12)C(=O)O (stereo in doubt)
7,-0,CC[C@H](C)[C@H](NC(=O)[C@@H]1CCCN1C(=O)[C@H](Cc1c[nH]cn1)NC(=O)[C@H](NC(=O)[C@@H](Cc1ccc(O)cc1)NC(=O)[C@@H](NC(=O)[C@H](CCCN=C(N)N)NC(=O)CNC)C(C)C)C(C)C)C(=O)O
8,-0,CC[C@H](C)[C@H](NC(=O)[C@H](Cc1ccc(O)cc1)NC(=O)[C@@H](NC(=O)[C@@H](CCCNC(=N)N)NC(=O)CNC)C(C)C)C(=O)N[C@@H](Cc1c[nH]cn1)C(=O)N1CCC[C@@H]1C(=O)N[C@H](Cc1ccc(B(O)O)cc1)C(=O)O
9,-0,CC[C@H](C)[C@H](NC(=O)[C@@H]1CCCN1C(=O)[C@H](Cc1c[nH]cn1)NC(=O)[C@@H](NC(=O)[C@@H](Cc1ccc(O)cc1)NC(=O)[C@@H](NC(=O)[C@H](CCCN=C(N)N)NC(=O)CNC)C(C)C)[C@@H](C)CC)C(=O)O
10,-0,CC[C@H](C)[C@H](NC(=O)[C@@H]1CCCN1C(=O)[C@H](Cc1c[nH]cn1)NC(=O)[C@@H](NC(=O)[C@@H](Cc1ccc(O)cc1)NC(=O)[C@@H](NC(=O)[C@@H](CCCN=C(N)N)NC(=O)CNC)C(C)C)[C@@H](C)CC)C(=O)O
11,-0,CC[C@H](C)[C@H](NC(=O)[C@H](Cc1ccc(O)cc1)NC(=O)[C@@H](NC(=O)[C@@H](CCCNC(=N)N)NC(=O)CNC)C(C)C)C(=O)N[C@@H](Cc1c[nH]cn1)C(=O)N1CCC[C@@H]1C(=O)N[C@](C)(Cc1ccccc1)C(=O)O
12,-0,CC[C@H](C)[C@H](NC(=O)[C@H](Cc1ccc(O)cc1)NC(=O)[C@@H](NC(=O)[C@@H](CCCN=C(N)N)NC(=O)[C@@H](N)CC(=O)O)C(C)C)C(=O)NC(Cc1c[nH]cn1)C(=O)N1CCC[C@@H]1C(=O)N[C@@H](C(=O)O)[C@@H](C)CC (stereo in doubt)
13,-0,CC[C@H](C)[C@H](NC(=O)[C@H](Cc1ccc(O)cc1)NC(=O)[C@@H](NC(=O)[C@@H](CCCNC(=N)N)NC(=O)CNC)C(C)C)C(=O)N[C@@H](Cc1c[nH]cn1)C(=O)N1CCC[C@@H]1C(=O)N[C@@H](Cc1ccc2ccccc2c1)C(=O)O

# Test system: Rattus norvegicus
# Assay: In vivo AII-like activity, expressed as percent activity relative to AII (angiotensin II), measured in rat blood pressure assay
# Format: functional
# Settings: not given
# Outline: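 Rat blood pressure assay in vivo. Residual agonist activity is expressed as percent activity relative to AII.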
row,Structure (SMILES),Biological activity [%]
1,CC[C@H](C)[C@H](NC(=O)[C@H](Cc1ccc(O)cc1)NC(=O)[C@@H](NC(=O)[C@H](CCCN=C(N)N)NC(=O)[C@@H](N)CC(=O)O)C(C)C)C(=O)N[C@@H](Cc1c[nH]cn1)C(=O)N1CCC[C@H]1C(=O)N[C@@](C)(Cc1ccccc1)C(=O)O,80
2,CC[C@H](C)[C@H](NC(=O)[C@H](Cc1ccc(O)cc1)NC(=O)[C@@H](NC(=O)[C@H](CCCN=C(N)N)NC(=O)[C@@H](N)CC(=O)O)C(C)C)C(=O)N[C@@H](Cc1c[nH]cn1)C(=O)N1CCC[C@H]1C(=O)N[C@@H](Cc1c[nH]c2ccccc12)C(=O)O (H-DRVYIHPW-OH),22.2
3,CC[C@H](C)[C@H](NC(=O)[C@H](Cc1ccc(O)cc1)NC(=O)[C@@H](NC(=O)[C@H](CCCNC(=N)N)NC(=O)[C@@H](N)CC(=O)O)C(C)C)C(=O)N[C@@H](Cc1c[nH]cn1)C(=O)N1CCC[C@H]1C(=O)N[C@@H](C(=O)O)[C@@H](C)CC,0.72
4,COC(=O)[C@H](Cc1ccccc1)NC(=O)[C@@H]1CCCN1C(=O)[C@H](Cc1c[nH]cn1)NC(=O)[C@@H](NC(=O)[C@H](Cc1ccc(O)cc1)NC(=O)[C@@H](NC(=O)[C@H](CCCN=C(N)N)NC(=O)[C@@H](N)CC(N)=O)C(C)C)C(C)C (H-NRVYVHPF-OMe),10
5,CC(C)[C@H](NC(=O)[C@H](CCCNC(=N)N)NC(=O)[C@@H](N)CC(N)=O)C(=O)N[C@@H](Cc1ccc(O)cc1)C(=O)N1CCC[C@@H]1C(=O)N[C@@H](Cc1c[nH]cn1)C(=O)N1CCC[C@H]1C(=O)N[C@@H](Cc1ccccc1)C(=O)O,0.05
6,CC[C@H](C)[C@H](NC(=O)[C@H](Cc1ccc(O)cc1)NC(=O)[C@@H](NC(=O)[C@H](CCCN=C(N)N)NC(=O)[C@@H](N)CC(=O)O)C(C)C)C(=O)N[C@@H](Cc1c[nH]cn1)C(=O)N1CCC[C@H]1C(=O)N[C@@H](Cc1ccc(N)cc1)C(=O)O,53
7,CC[C@H](C)[C@H](NC(=O)[C@H](Cc1ccc(O)cc1)NC(=O)[C@@H](NC(=O)[C@H](CCCN=C(N)N)NC(=O)[C@@H](N)CC(=O)O)C(C)C)C(=O)N[C@@H](Cc1c[nH]cn1)C(=O)N1CCC[C@H]1C(=O)N[C@H](C(=O)O)C(C)C (H-DRVYIHPV-OH),0.5
8,CC(C)[C@H](NC(=O)[C@H](CCCN=C(N)N)NC(=O)[C@@H](N)CC(N)=O)C(=O)N[C@@H](Cc1ccc(O)cc1)C(=O)N1CCC[C@H]1C(=O)N[C@@H](Cc1c[nH]cn1)C(=O)N1CCC[C@H]1C(=O)N[C@@H](Cc1ccccc1)C(=O)O,10
9,CC(C)[C@H](NC(=O)[C@H](CCCN=C(N)N)NC(=O)[C@@H](N)CC(N)=O)C(=O)N[C@H](Cc1ccc(O)cc1)C(=O)N[C@H](C(=O)N[C@@H](Cc1c[nH]cn1)C(=O)N1CCC[C@H]1C(=O)N[C@@H](Cc1ccccc1)C(=O)O)C(C)C,0.03
10,CC[C@H](C)[C@H](NC(=O)[C@H](Cc1ccc(O)cc1)NC(=O)[C@@H](NC(=O)[C@H](CCCN=C(N)N)NC(=O)[C@@H](N)CC(=O)O)C(C)C)C(=O)N[C@@H](Cc1c[nH]cn1)C(=O)N1CCC[C@H]1C(=O)N[C@@H](Cc1ccc(Br)cc1)C(=O)O,50
